Assay results published in ChEMBL document CHEMBL1145824, “Simplified discodermolide analogues: synthesis and biological evaluation of 4-epi-7-dehydroxy-14,16-didemethyl-(+)-discodermolides as microtubule-stabilizing agents” (J Med Chem, 2003).

Tests used:
tubulin (Bos taurus) = assay: Percent assembly of bovine brain tubulin induced by compound at 10 uM versus that caused by 10 uM paclitaxel
A549 = assay: Antiproliferative potency determined as inhibitory concentration against A549 cells; assay type: functional, cell-based; conditions: Homo sapiens
Summary of the method: (§1)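 MTS growth-inhibition assay. Cells seeded at 500-2000/well, attached and grown 48 h, then given agent or vehicle (4% DMSO) for 72 h continuous exposure. A time-zero plate was read. Initial 5-fold dilution screen, then 2-fold dilutions (five concentrations) centred on the estimated GI50, in quadruplicate. Read-out A490 minus A630 with phenazine methanesulfonate as electron acceptor. Mean ± SD, N = 4 over 10 concentrations.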

2008 = assay: Inhibitory concentration against 2008 (ovarian) cells; assay type: functional; conditions: Homo sapiens
Summary of the method: (§2)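 Cells plated at 500-2000/well, allowed to attach and grow 48 h, then exposed continuously for 72 h to vehicle (4% DMSO) or agent. Initial screen at 5-fold dilutions; GI50 then set by a repeat screen of five 2-fold dilutions centred on the estimate, in quadruplicate. A time-zero plate was included. Cell number was read by MTS/phenazine methanesulfonate absorbance (490 minus 630 nm). Values are means ± SD, N=4.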

[1] = Antiproliferative potency determined as inhibitory concentration against MG63 cells; assay type: functional, cell-based; conditions: Homo sapiens, MG-63
Summary of the method: as §1

[2] = Inhibitory concentration against […] (breast) cells; assay type: functional; conditions: Homo sapiens
Summary of the method: as §2

PC-3 = assay: Inhibitory concentration against PC3 (prostate) cells; assay type: functional; conditions: Homo sapiens
Summary of the method: as §2

[3] = Percent competition for binding to preformed microtubules by 4 uM as against 2 uM of 3[H]paclitaxel; assay type: functional
Summary of the method: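 Microtubules preformed from 2 µM bovine brain tubulin with 20 µM ddGTP in monosodium glutamate, 30 min at 37 °C. Then 2 µM [3H]paclitaxel plus 4 µM agent (final concentrations) was added for 30 min at 37 °C. Samples were centrifuged at 14000 rpm for 20 min at room temperature, and supernatant radioactivity was counted. Bound = total minus free, normalized to the no-inhibitor control.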

C=C/C=C\C(C)C(OC(N)=O)[C@@H](C)[C@H](O)[C@@H](C)C/C(C)=C\C(C)[C@@H](O)[C@@H](C)/C=C\C(O)C[C@@H]1OC(=O)[C@H](C)[C@@H](O)[C@H]1C (stereo partly drawn)
Activity (tubulin (Bos taurus)): >100% | IC50 (A549): 3.8 nM | GI50 2008: 72 nM | IC50 [1]: 6 nM | GI50 [2]: 16 nM | GI50 (PC-3): 67 nM | Activity [3]: 64%

C=C/C=C\C(C)C(OC(N)=O)[C@@H](C)[C@H](O)C(C)C/C(C)=C\C(C)[C@@H](O)[C@@H](C)/C=C\C(C[C@@H]1OC(=O)[C@H](C)[C@@H](O)[C@H]1C)OC(C)=O (stereo partly drawn)
IC50 (A549): 0.8 nM

C=C/C=C\[C@H](C)[C@H](OC(N)=O)[C@@H](C)[C@H](O)CC/C=C\C(C)[C@@H](O)[C@@H](C)/C=C\CC[C@@H]1O[C@@H](OC)[C@H](C)[C@@H](OCOC)[C@@H]1C (stereo partly drawn)
Activity (tubulin (Bos taurus)): 11% | GI50 2008: 4700 nM | GI50 [2]: 3400 nM | GI50 (PC-3): 15000 nM | Activity [3]: 19%

C=C/C=C\C(C)C(OC(N)=O)[C@@H](C)[C@H](O)C(C)C/C(C)=C\C(C)[C@@H](O)[C@@H](C)/C=C\C(C[C@@H]1OC(=O)[C@H](C)[C@@H](OC(C)=O)[C@H]1C)OC(C)=O (stereo partly drawn)
IC50 (A549): 0.8 nM

C=C/C=C\C(C)C(OC(N)=O)[C@@H](C)[C@H](O)C(C)C/C(C)=C\C(C)[C@@H](OC(C)=O)[C@@H](C)/C=C\C(O)C[C@@H]1OC(=O)[C@H](C)[C@@H](OC(C)=O)[C@H]1C (stereo partly drawn)
IC50 (A549): 164 nM

C=C/C=C\C(C)C(OC(N)=O)[C@@H](C)[C@H](O)[C@@H](C)C/C=C/C(C)[C@@H](O)[C@@H](C)/C=C\C(O)C[C@@H]1OC(=O)C(C)[C@@H](O)[C@H]1C (stereo partly drawn)
IC50 (A549): 485 nM

CCCCCC[C@H](OC(N)=O)[C@@H](C)[C@H](O)CC/C=C\C(C)[C@@H](O)[C@@H](C)/C=C\CC[C@@H]1O[C@@H](OC)[C@H](C)[C@@H](OCOC)[C@@H]1C (stereo partly drawn)
Activity (tubulin (Bos taurus)): 6% | GI50 2008: 29000 nM | GI50 [2]: 24000 nM | GI50 (PC-3): > 50000 nM | Activity [3]: 9%

C=C/C=C\C(C)C(OC(N)=O)[C@@H](C)[C@H](O)[C@@H](C)C/C=C\C(C)[C@@H](O)[C@@H](C)/C=C\C(O)C[C@@H]1OC(=O)C(C)[C@@H](O)[C@H]1C (stereo partly drawn)
IC50 (A549): 7.8 nM

C=C/C=C\C(C)C(OC(N)=O)[C@@H](C)[C@H](O)C(C)C/C(C)=C\C(C)[C@@H](O)[C@@H](C)/C=C\C(O)C[C@@H]1OC(=O)[C@H](C)[C@@H](OC(C)=O)[C@H]1C (stereo partly drawn)
IC50 (A549): 3.8 nM

CCCCCC(C)(C)[C@H](OC(N)=O)[C@@H](C)[C@H](O)CC/C=C\C(C)[C@@H](O)[C@@H](C)/C=C\CC[C@@H]1O[C@@H](OC)[C@H](C)[C@@H](OCOC)[C@@H]1C (stereo partly drawn)
Activity (tubulin (Bos taurus)): 9% | GI50 2008: 42000 nM | GI50 [2]: 23000 nM | GI50 (PC-3): 38000 nM | Activity [3]: 15%

C=C/C=C\[C@H](C)[C@H](OC(N)=O)[C@@H](C)[C@H](O)CC/C=C\C(C)[C@@H](O)[C@@H](C)/C=C\CC[C@@H]1OC(=O)[C@H](C)[C@@H](OCOC)[C@@H]1C (stereo partly drawn)
Activity (tubulin (Bos taurus)): 27% | GI50 2008: 650 nM | GI50 [2]: 870 nM | GI50 (PC-3): 1800 nM | Activity [3]: 57%

C=C/C=C\[C@H](C)[C@H](OC(N)=O)[C@@H](C)[C@H](O)[C@@H](C)C/C(C)=C\[C@H](C)[C@@H](O)[C@@H](C)/C=C\[C@@H](O)C[C@@H]1OC(=O)[C@H](C)[C@@H](O)[C@H]1C [DISERMOLIDE]
Activity (tubulin (Bos taurus)): 14% | GI50 2008: 1500 nM | GI50 [2]: 2600 nM | GI50 (PC-3): 3000 nM | Activity [3]: 32%

C=C/C=C\C(C)C(OC(N)=O)[C@@H](C)[C@H](OC(C)=O)C(C)C/C(C)=C\C(C)[C@@H](O)[C@@H](C)/C=C\C(O)C[C@@H]1OC(=O)[C@H](C)[C@@H](OC(C)=O)[C@H]1C (stereo partly drawn)
IC50 (A549): 524 nM

C=C/C=C\[C@H](C)[C@H](OC(N)=O)[C@@H](C)[C@H](O)CC/C=C\C(C)[C@@H](O)[C@@H](C)/C=C\CC[C@@H]1OC(=O)[C@H](C)[C@@H](O)[C@@H]1C (stereo partly drawn)
Activity (tubulin (Bos taurus)): 11% | GI50 2008: 5200 nM | GI50 [2]: 2100 nM | GI50 (PC-3): 7500 nM | Activity [3]: 21%

C=C/C=C\C(C)C(OC(N)=O)[C@@H](C)[C@H](O)[C@@H](C)C/C(C)=C\C(C)[C@@H](O)[C@@H](C)/C=C\CC[C@@H]1OC(=O)C=C[C@H]1C (stereo partly drawn)
IC50 (A549): 11.4 nM

COCO[C@H]1[C@@H](C)[C@H](CC/C=C\[C@H](C)[C@H](O)[C@@H](C)/C=C\CC[C@@H](O)[C@H](C)COC(N)=O)OC(=O)[C@@H]1C
Activity (tubulin (Bos taurus)): <5% | GI50 2008: > 50000 nM | GI50 [2]: 30000 nM | GI50 (PC-3): > 50000 nM | Activity [3]: 13%

C=C/C=C\C(C)C(OC(N)=O)[C@@H](C)[C@H](O)[C@@H](C)C/C(C)=C\C(C)[C@@H](O)[C@@H](C)/C=C\C(O)C[C@@H]1OC(=O)C(C)=C[C@H]1C (stereo partly drawn)
IC50 (A549): 1.8 nM

C=C/C=C\C(C)C(OC(N)=O)[C@@H](C)[C@H](O)CC/C(C)=C\C(C)[C@@H](O)[C@@H](C)/C=C\C(O)C[C@@H]1OC(=O)[C@H](C)[C@@H](O)[C@H]1C (stereo partly drawn)
IC50 [1]: 10 nM

CC(=O)O[C@H]1C(=O)[C@@]2(C)[C@H]([C@H](OC(=O)c3ccccc3)[C@]3(O)C[C@H](OC(=O)[C@H](O)[C@@H](NC(=O)c4ccccc4)c4ccccc4)C(C)=C1C3(C)C)[C@]1(OC(C)=O)CO[C@@H]1C[C@@H]2O [PACLITAXEL]
Activity (tubulin (Bos taurus)): 100% | IC50 (A549): 1.4 nM | GI50 2008: 9.2 nM | GI50 [2]: 2.4 nM | GI50 (PC-3): 15 nM | Activity [3]: 37%
